Stability data for one compound are collected here from ChEMBL document CHEMBL3351740, “Identification of a novel aminotetralin class of HDAC6 and HDAC8 selective inhibitors” (J Med Chem, 2014).

Series [1] relates to Liver microsome. As to the kind of experiment: Stability in human liver microsomes at 1 uM after 3 to 30 mins by LC-MS/MS analysis. In kind it is ADME. A digest of the protocol:
(§1)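 Liver microsomes at 0.5 mg/mL (human or mouse) in 100 mM potassium phosphate, pH 7.4, with 1 μM compound, prewarmed 10 min at 37 °C. Reaction started with NADPH (10 mM) and stopped at 0, 3, 6, 9, 15 and 30 min with ice-cold methanol holding tolbutamide internal standard. Centrifuged 10 min at 4 °C; supernatant analysed by LC-MS/MS.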

For series [2], the system named is Liver. The series can be described thus: Stability in mouse liver microsomes at 1 uM after 3 to 30 mins by LC-MS/MS analysis. In kind it is ADME. In outline:
as §1
On the technique in general: Microsomes from liver hold many membrane-bound enzymes, among them those of drug oxidation.

Molecules are shown by their SMILES.

For the compound `O=C(NO)c1ccc2c(c1)C[C@H](Nc1nccc(-c3cccnc3)n1)CC2`, the Stability entry in series [1] and in series [2] was “Stable” in each case.
